Our source for the inhibition values is PubChem BioAssay AID1885 (Broad Institute, 2009).

“And” between values parts separate entries of the source, which are not always exact repeats. Identical values can stand only once. Screen size: about 300,000 compounds; about 4,400 (1.5%) were called active.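 The calls were made as follows: active = mean inhibition across valid replicates above about 55% (limit read from the data); inconclusive = mean below that limit but half or more replicates reach it; inactive = mean below it, under half of replicates reach it.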 Only a selection was taken, and actives are over-represented in it overall. A structure can be active in one record and inactive in another.

The nature of this experiment: inhibitors of intracellular T. cruzi growth, primary screen, luminescence, NIH3T3 host cells (AID 1885).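 Also: signal also drops with host cell toxicity which is not excluded here; 0% = plate median of DMSO wells and 100% = zero luminescence signal; higher percent means less beta-gal luminescence so fewer parasites.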 As to conditions: T. cruzi beta-gal in NIH3T3, luminescence, 90 h; stronger effect = higher value; concentration not given here. The method, boiled down: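 System: NIH/3T3 fibroblasts plus reporter T. cruzi. Medium: DMEM plus 2% FBS. Probe or stimulus: 5000 reporter trypomastigotes per well. Compound: single 50 nL compound addition per well in DMSO. Incubation: co-culture of at least 90 h after 3 h attachment. Detection: GalScreen β-gal luminescence, detergent lysis, 60 min. Evaluation: parasite load inhibition, %.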
On to `c1ccc2c(c1)C(=NC1CCCCC1)NC2=NC1CCCCC1`, for which the inhibition was 55.5% (active).

Regarding `CCN(CC)S(=O)(=O)c1ccc(C(=O)N2CCN(C3=NS(=O)(=O)c4ccccc43)CC2)cc1`, the inhibition is 0.744% (inactive).

Turning to `COC(=O)c1[nH]c2cccc(C)c2c1NC(=O)CN1CCCc2ccccc21`, the inhibition was 4.45% (inactive).

`COc1ccc(CCNC(=O)C(=O)NCC2CCCN2S(=O)(=O)c2cccs2)cc1OC` (configuration not stated): the inhibition was 17.5% (inactive).

As to `CSc1ncccc1C(=O)N1CCCC(CCC(=O)NCc2ccccc2F)C1` (configuration not stated), the inhibition was 2.43% (inactive).

`COc1ccc2[nH]c(C)c(CCN(Cc3cccs3)C(=S)Nc3ccccc3OC)c2c1`: the inhibition is 60% (active).

`COc1ccccc1CN(C)C(=O)c1cc2ccccc2o1`: the inhibition was 0.505% (inactive).

Take `Clc1c(OCCCn2ccnc2)ccc2ccccc12`: the inhibition was 61.3% (active).

On to `Cn1c2ccccc2c(=O)c2c(=O)n(Cc3ccco3)c(COc3ccccc3)nc21`, for which the inhibition is 62.2% (active).

Consider `COc1ccc(-c2cc(C(=O)N(C)CC(=O)Nc3ccccc3Cl)c3ccccc3n2)cc1OC`, for which the inhibition is 9.44% (inactive).

Turning to `Cc1occc1C(=O)NC1CCCN(Cc2ccc(CC(C)C)cc2)C1` (configuration not stated), the inhibition is 57.7% (active).

`CCOC(=O)N1CCN(C(c2cccnc2)c2ccc3cccnc3c2O)CC1` (configuration not stated): the inhibition is 30.1% (inactive).

Regarding `CCOc1ccc(CCNC(=O)C(CC)n2nc(C)n3c(cc4sccc43)c2=O)cc1OCC` (configuration not stated), the inhibition was 59.3% (active).

For the compound `COc1cccc(NC(=S)N(Cc2ccc(C)cc2)Cc2ccccn2)c1`, the inhibition is 78.1% (active).

As to `COc1ccc(-c2cc(C(F)(F)F)nc(NCc3cccnc3)n2)cc1`, the inhibition was 49.2% (inactive).

In the case of `COc1cccc(NC(=O)CN(C)C(=O)CSCc2nc3scc(-c4cccs4)c3c(=O)[nH]2)c1`, the inhibition is -4.78% (inactive).

For the compound `Cc1c(C(=O)NC(=S)NCc2cccnc2)oc2ccccc12`, the inhibition is 63.2% (active).

As for `O=C(NC(Cc1ccccc1)C(=O)N1CCCC(C(F)(F)F)C1)c1ccccc1` (configuration not stated), the inhibition was -16.5% (inactive).

In the case of `Cc1cccc(CN2CCC(CNC(=O)Nc3ccc(F)c(Cl)c3)CC2)c1`, the inhibition is 46.2% (inactive).

Regarding `O=C(Nc1ccc(C(=O)O)cc1)/C(=C\c1ccccc1)NC(=O)c1ccc(Br)cc1`, the inhibition was -8.09% (inactive).

Consider `CCNC(=O)COc1cc(C)c(Br)c(C)c1`, for which the inhibition was 8.23% (inactive).

Take `CCCCCCCN=C(C)c1ccccc1O`: the inhibition is 2.33% (inactive).

Turning to `O=C1CC(Sc2ncn[nH]2)C(=O)N1c1ccccc1` (configuration not stated), the inhibition was 23.3% (inactive).

For the compound `CCN1C(=O)[C@@H]2[C@@H](c3ccc(-c4cccc(Cl)c4)cc3)N3CCC[C@@]3(C(=O)OC)[C@@H]2C1=O`, the inhibition is 4.08% (inactive).

With `COc1ccc(OC)c(NC(=O)c2ccc3c(c2)C(=O)N(c2ccc(OC(C)=O)cc2)C3=O)c1`, the inhibition is -18% (inactive).

Turning to `O=c1[nH]c(CCl)nc2cc(-c3ccc(Cl)cc3)sc12`, the inhibition is 55.8% (active).

For the compound `COC(=O)C1=CN(Cc2ccc(OC)c(OC)c2)C=C(C(=O)OC)C1c1cccs1`, the inhibition was 65% (active).

Take `CCN(CC)CCn1c2c(c(SCC(=O)Nc3ccc(C(C)C)cc3)nc1=O)CCC2`: the inhibition is 9.44% (inactive).

For the compound `Cc1ccc(C(=O)NC(=S)NCc2cccnc2)cc1`, the inhibition was 14.1% (inactive).

With `O=C(CCN1CCN(C/C=C/c2ccccc2)CC1)Nc1cccc(F)c1`, the inhibition was 58.2% (active).

Consider `CCCCn1c(N)c(N(CCOC)C(=O)c2cccc(S(=O)(=O)N3CCCCC3)c2)c(=O)[nH]c1=O`, for which the inhibition is -8.61% (inactive).

Turning to `COc1ccc(-c2nc(CCNC(=O)c3ccc(Br)o3)cs2)cc1`, the inhibition is 9.33% (inactive).

Regarding `CCc1noc(C)c1C(=O)NNC(=O)c1ccc(F)cc1`, the inhibition is -6.32% (inactive).

For the compound `Cc1cccc(NC(=O)Nc2cccc(Oc3c(F)c(F)c(F)c(F)c3F)c2)c1`, the inhibition was 68.5% (active).

For `Cc1cc(OCCCCOc2ccc(C#N)cc2)ccc1[N+](=O)[O-]`, the inhibition is 19.5% (inactive).

Take `CCCCOc1ccc(CSC(=N)N)cc1[N+](=O)[O-]`: the inhibition was 38.2% (inactive).

For the compound `O=C(NCCN1CCOCC1)c1ccc(/C=C2\Sc3ccccc3N(Cc3ccc(F)cc3)C2=O)cc1`, the inhibition is 10.9% (inactive).

Turning to `CN(CC(=O)Nc1ccccc1Cl)C(=O)c1ccccc1SCC(=O)N1CCCC1`, the inhibition was 2.13% (inactive).

Regarding `CC(=O)CC(CC(=O)NC1CCCCC1)c1ccccc1` (configuration not stated), the inhibition was -21.8% (inactive).

For `O=C(Nc1cccc2cccnc12)c1cccc(Cl)c1`, the inhibition is -33.4% (inactive).

Turning to `O=C(CC1SC(N2CCCC2)=NC1=O)Nc1ccc(C(=O)NCCc2ccc(F)cc2)cc1` (configuration not stated), the inhibition is -6.73% (inactive).

With `Cc1c(C)n2c(SCC(=O)NC3CCCC3)nnc2[nH]c1=O`, the inhibition is -14.6% (inactive).

Take `COc1cccc(COC(=O)C2CCN(S(=O)(=O)c3cccs3)CC2)c1OC`: the inhibition is 0.844% (inactive).

Turning to `COc1ccc(C(=O)/C=C/c2ccc(-c3ccccc3)cc2)cc1CSCC(=O)O`, the inhibition is -21% (inactive).

For the compound `COc1ccc(C(=O)CN2C(=O)NC3(CCc4ccccc43)C2=O)c(OC)c1` (configuration not stated), the inhibition is 1.63% (inactive).

As to `O=C1c2ccccc2S(=O)(=O)c2cc(N3CCN(c4ccccn4)CC3)ccc21`, the inhibition is -2.13% (inactive).

For `CCOc1ccc(C(=O)CCC(=O)NC2=NCCS2)cc1`, the inhibition is 10.9% (inactive).

In the case of `O=C(NCCN1CCOCC1)c1cc(-c2cccs2)nc2ccccc12`, the inhibition was -5.61% (inactive).

Turning to `C(=N\N1CCN(c2ccccn2)CC1)/C1=C(N2CCOCC2)C(=C/c2ccccc2)/CC1`, the inhibition was -15.4% (inactive).

Turning to `Cc1ccc(C(=O)NNC(=O)C(C)Oc2ccc3ccccc3c2)o1` (configuration not stated), the inhibition was -1.31% (inactive).

For the compound `c1ccc(CCc2nc(-c3ccncc3)no2)cc1`, the inhibition is -6.81% (inactive).

For `CCOc1ccc(S(=O)(=O)Nc2nc3cc(OC)ccc3s2)cc1`, the inhibition was -7.46% (inactive).

In the case of `CC(=O)c1ccc(S(=O)(=O)N2CCC3(CC2)OCCO3)cc1`, the inhibition was 4.17% (inactive).

For the compound `COc1ccccc1C(c1nnnn1C(C)(C)C)N1CCN(Cc2ccccc2)CC1` (configuration not stated), the inhibition was -3.59% (inactive).

Regarding `COc1ccccc1CCC(=O)NNC(=O)c1ccncc1`, the inhibition was 10.4% (inactive).

Turning to `Cc1csc(=O)n1CC(=O)OCC(=O)N(CC(C)C)c1c(N)n(Cc2ccccc2)c(=O)[nH]c1=O`, the inhibition was -7.8% (inactive).

Regarding `COc1ccc(C(=O)COC(=O)COc2ccc(C)c(C)c2)cc1`, the inhibition is 4.19% (inactive).

For the compound `COC(=O)c1[nH]c2ccccc2c1NC(=O)CN1CCCc2ccccc21`, the inhibition is 67.6% (active).

`Cc1cccc(N(CC(=O)N=Nc2c(O)[nH]c3ccccc23)S(C)(=O)=O)c1C`: the inhibition is 16.1% (inactive).

Regarding `COc1ccc(NC(=O)CN(C)C(=O)/C=C/c2cn(Cc3ccccc3)nc2-c2cccnc2)cc1`, the inhibition was 4% (inactive).

As to `CN(C)CCCCCN(C)Cc1cc2ccccc2o1`, the inhibition is 69.5% (active).

For `Cc1ccc(C(=O)C[n+]2cc(-c3ccccc3)n3c2CCCCC3)cc1`, the inhibition was 45.3% (inactive) and 65.4% (active).

As to `CCOc1cc(NC(=O)Nc2ccccc2)c(OCC)cc1NC(=O)CC`, the inhibition was -28.4% (inactive).

With `Cc1onc(-c2ccccc2Cl)c1C(=O)N(Cc1ccc(N(C)C)cc1)C(C)C`, the inhibition is 37.7% (inactive).

As for `Cc1cccc(NC(=O)c2cc([N+](=O)[O-])ccc2N2CCN(C)CC2)c1`, the inhibition was 2.53% (inactive).

For `CC1C(=O)Nc2ccccc2N1C(=O)c1ccc(F)cc1F` (configuration not stated), the inhibition was 0.146% (inactive).

Regarding `Cc1ncc(CO)c(/C=N/NC(=O)c2cccc(S(=O)(=O)N3CCCC3)c2)c1O`, the inhibition is -9.29% (inactive).

With `COc1ccc(-c2nc3c(s2)CCc2onc(-c4ccc(Br)cc4)c2-3)cc1`, the inhibition was -2.05% (inactive).

`Cc1ccccc1N1CCN(CCCOc2ccc3c(C)cc(=O)oc3c2)CC1`: the inhibition is 60% (active).

As for `OCCCNc1nc(-c2ccccc2)c2cc(Cl)ccc2n1`, the inhibition is 18.3% (inactive).

As to `NC(=O)Cn1nc([N+](=O)[O-])nc1Oc1ccc(Br)cc1`, the inhibition is 88.1% (active).

Consider `CN(C)CCOCCOc1ccc(Cl)c2ccccc12`, for which the inhibition is 33.2% (inactive).

Consider `COc1ccc(C(=O)C2CCCN(Cc3ccc4nonc4c3)C2)c(C)c1` (configuration not stated), for which the inhibition was 20% (inactive).

For the compound `CCn1c(SCc2ccccc2)nc2cc(OC)c(OC)cc2c1=O`, the inhibition is 18.8% (inactive).

As for `Oc1ccc(N=Nc2nccs2)c(O)c1`, the inhibition is 47.7% (inactive).

Turning to `Cn1c(=O)n(C)c2cc(NS(=O)(=O)c3ccc(F)cc3)ccc21`, the inhibition was 2.2% (inactive).

For `O=c1[nH]c(N2CCOCC2)nc2ccccc12`, the inhibition is -3.83% (inactive).

On to `CCN(CC)CCN(C(=O)c1ccc(N2C(=O)CCC2=O)cc1)c1nc2cc3c(cc2s1)OCO3`, for which the inhibition was 40.8% (inactive).

As to `Cc1ccc(CN(Cc2cccnc2)C(=S)Nc2cc(Cl)ccc2C)cc1`, the inhibition was 77.2% (active).

Consider `N#Cc1ccccc1NC(=O)COc1c(Br)cc(Br)c2cccnc12`, for which the inhibition is -12.8% (inactive).

As to `COc1ccc(-c2cc(C(=O)N3CCN(Cc4ccc5c(c4)OCO5)CC3)on2)cc1OC`, the inhibition is -12.7% (inactive).

On to `Cc1nc(N2CCC(C)CC2)c2c(C)c(C(=O)Nc3cc(F)ccc3C)sc2n1`, for which the inhibition is 49.5% (inactive).

As for `O=C1CN(C(=O)COc2c(Cl)cccc2Cl)c2ccccc2N1`, the inhibition is -8.97% (inactive).

As to `O=C(COC(=O)c1ncc(Cl)c(Cl)c1Cl)NNC(=O)c1ccccc1`, the inhibition was -29.7% (inactive).

For the compound `S=C(NCc1ccc(Cl)cc1)NC1CCCCC1`, the inhibition was 10.1% (inactive).

Turning to `COc1ccc(C)cc1S(=O)(=O)Nc1cccc(Cl)c1Cl`, the inhibition was 8.72% (inactive).

In the case of `CCC(C(=O)NCc1ccc(OC)cc1)n1nc(C)n2c(cc3occc32)c1=O` (configuration not stated), the inhibition is -2.81% (inactive).

As for `CCn1cc(/C=C(\NC(=O)c2ccc(C)cc2)C(=O)NCCN2CCOCC2)c2ccccc21`, the inhibition was -0.43% (inactive).

`COc1cccc(CNC(=O)CCC2CCCN(Cc3ccc(OC(F)F)cc3)C2)c1` (configuration not stated): the inhibition was 49.4% (inactive).

With `CCC(=O)Nc1ccc(C(=O)Nc2cccc(OC)c2)cc1`, the inhibition is -19% (inactive).

As for `Cc1csc(NC(=O)C2=COCCO2)n1`, the inhibition is -7.78% (inactive).

Turning to `COc1cccc(NC(=O)NCc2ccc(F)cc2)c1`, the inhibition is 1.25% (inactive).

By inhibition is commonly meant the change of the read-out against control, counted positive when it falls.
